Measurements reported in ChEMBL document CHEMBL4706502, “Synthesis and structure activity relationships of cyanopyridone based anti-tuberculosis agents” (Eur J Med Chem, 2020).
Calls of active or inactive are those of the source. The rule behind the calls is not given here.

Experiments:
[1] = tested on: Mycobacterium tuberculosis; assay: Antitubercular activity against Mycobacterium tuberculosis H37Rv ATCC 27294 assessed as reduction in microbial growth under 7H9/glucose medium after 1 week by two fold serial dilution method; type: functional; details: H37Rv ATCC 27294, 168 h, time 1 weeks
Procedure, shortened: (§1)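 M. tuberculosis H37Rv grown to OD650nm 0.2-0.3 and diluted 1000-fold; about 1× 10^4 bacteria per well. Compounds taken from DMSO stocks and 2-fold serially diluted, in duplicate. Incubated 37 °C for 1 week, read by inverted mirror. MIC = lowest concentration giving complete growth inhibition. Isoniazid positive control, DMSO negative control. Media: GAST/Fe pH 6.6 or 7H9/glucose/casitone/Tyloxapol.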

[2] = tested on: Mycobacterium tuberculosis; assay: Antitubercular activity against Mycobacterium tuberculosis H37Rv ATCC 27294 assessed as reduction in microbial growth under GAST/Fe medium after 1 week by two fold serial dilution method; type: functional; details: H37Rv ATCC 27294, 168 h, time 1 weeks; procedure, shortened: as §1
[3] = Cytotoxicity against human MRC5 cells assessed as reduction in cell viability after 24 hrs by NRU assay; type: cell-based
[4] = tested on: Mycobacterium tuberculosis; assay: Inhibition of wild-type Mycobacterium tuberculosis thymidylate kinase expressed in Escherichia coli BLi5 competent cells at 0.2 mM using dTMP as substrate by lactate dehydrogenase, pyruvate kinase and nucleoside diphosphate kinase coupled spectrophotometric method
Procedure, shortened: (§2)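 Purified MtbTMPK in a coupled spectrophotometric assay. Substrates fixed at dTMP 0.05 mM and ATP 0.5 mM. Compounds in DMSO, serially diluted; IC50 calculated, or no inhibition recorded at 0.2 mM.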

[5] = Inhibition of wild-type Mycobacterium tuberculosis thymidylate kinase expressed in Escherichia coli BLi5 competent cells using dTMP as substrate by lactate dehydrogenase, pyruvate kinase and nucleoside diphosphate kinase coupled spectrophotometric method; procedure, shortened: as §2
[6] = Selectivity index, ratio of CC50 for human MRC5 cells to ratio of MIC99 for antitubercular activity against Mycobacterium tuberculosis H37Rv ATCC 27294 assessed as reduction in microbial growth under GAST/Fe medium; type: toxicity; details: read-out: Selectivity Index
[7] = Selectivity index, ratio of CC50 for human MRC5 cells to ratio of MIC99 for antitubercular activity against Mycobacterium tuberculosis H37Rv ATCC 27294 assessed as reduction in microbial growth under 7H9/glucose medium; type: toxicity; details: read-out: Selectivity Index

Row | SMILES | MIC99 [1] | MIC99 [2] | CC50 at 24 h [3] | inhibition [4] | IC50 [5] | selectivity ratio [6] | selectivity ratio [7]
1 | C[S+]([O-])c1c(-c2cccc(OCc3cccc(Cl)c3)c2)c[nH]c(=O)c1C#N (centres undefined) | 9.4 µM | 9.4 µM | > 64 µM |  |  |  | 
2 | C[S+]([O-])c1c(-c2ccc(Oc3ccc(Cl)c(Cl)c3)cc2)c[nH]c(=O)c1C#N (centres undefined) | 9.4 µM | 19 µM | 28 µM |  |  |  | 
3 | CS(=O)(=O)c1c(-c2ccc(Cl)c(Cl)c2)c[nH]c(=O)c1C(N)=O |  | 19 µM | > 64 µM |  |  |  | 
4 | C[S+]([O-])c1c(-c2ccc(Cl)c(Cl)c2)c[nH]c(=O)c1C#N (centres undefined) | 19 µM | 12.5 µM | > 64 µM |  |  |  | 
5 | COc1ccc(-c2c[nH]c(=O)c(C#N)c2[S+](C)[O-])cc1 (centres undefined) | > 100 µM | > 100 µM | > 64 µM |  |  |  | 
6 | CS(=O)(=O)c1c(-c2cccc(Cl)c2)c[nH]c(=O)c1C#N | > 50 µM | > 50 µM | > 64 µM |  |  |  | 
7 | COc1ccc(Oc2ccc(-c3c[nH]c(=O)c(C#N)c3[S+](C)[O-])cc2)cc1 (centres undefined) | 19 µM | 9.4 µM | 23 µM |  |  |  | 
8 | C[S+]([O-])c1c(-c2cccc(Oc3ccc(Cl)c(Cl)c3)c2)c[nH]c(=O)c1C#N (centres undefined) | 12.5 µM | 19 µM | 8 µM |  |  |  | 
9 | CS(=O)(=O)c1c(-c2ccc(C(F)(F)F)cc2)c[nH]c(=O)c1C#N | > 50 µM | > 50 µM | > 64 µM |  |  |  | 
10 | C[S+]([O-])c1c(-c2ccccc2Oc2ccccc2)c[nH]c(=O)c1C#N (centres undefined) | 50 µM | 9.4 µM | 30 µM | inactive |  |  | 
11 | C[S+]([O-])c1c(-c2ccccc2)c[nH]c(=O)c1C#N (centres undefined) | 25 µM | 37 µM | > 64 µM | inactive |  |  | 
12 | Cc1ccc(Oc2ccc(-c3c[nH]c(=O)c(C#N)c3[S+](C)[O-])cc2)cc1 (centres undefined) | 9.4 µM | 4.7 µM | 28 µM |  |  |  | 
13 | NNC(=O)c1ccncc1 [ISONIAZID] | 0.15 µM | 0.2 µM |  |  |  |  | 
14 | C[S+]([O-])c1c(-c2cccc(OCc3ccc(Cl)c(Cl)c3)c2)c[nH]c(=O)c1C#N (centres undefined) | 9.4 µM | 9.4 µM | > 64 µM |  |  |  | 
15 | C[S+]([O-])c1c(-c2cccc(OCc3ccccc3[N+](=O)[O-])c2)c[nH]c(=O)c1C#N (centres undefined) | 37 µM | 19 µM | 64 µM |  |  |  | 
16 | C[S+]([O-])c1c(-c2ccc(Cl)c(Cl)c2)c[nH]c(=O)c1C(N)=O (centres undefined) | 50 µM | ≥ 50 µM | 16 µM |  |  |  | 
17 | Cc1ccc(Oc2cccc(-c3c[nH]c(=O)c(C#N)c3[S+](C)[O-])c2)cc1 (centres undefined) | 25 µM | 6.25 µM | 30 µM |  |  |  | 
18 | C[S+]([O-])c1c(-c2cccc(Oc3ccc(Cl)cc3)c2)c[nH]c(=O)c1C#N (centres undefined) | 12.5 µM | 9.5 µM | 24 µM |  |  |  | 

Row | SMILES | MIC99 [1] | MIC99 [2] | CC50 at 24 h [3] | inhibition [4] | IC50 [5] | selectivity ratio [6] | selectivity ratio [7]
19 | C[S+]([O-])c1c(-c2ccc(Oc3ccccc3)cc2)c[nH]c(=O)c1C#N (centres undefined) | 25 µM | 3.13 µM | > 64 µM | inactive |  |  | 
20 | CSc1c(-c2ccccc2)c[nH]c(=O)c1C#N | 100 µM | ≥ 100 µM | 64 µM |  | 206 µM |  | 
21 | C[S+]([O-])c1c(-c2ccc(Cl)cc2)c[nH]c(=O)c1C#N (centres undefined) | 19 µM | 25 µM | > 64 µM |  |  |  | 
22 | C[S+]([O-])c1c(-c2ccccc2Cl)c[nH]c(=O)c1C#N (centres undefined) | 12.5 µM | 37 µM | > 64 µM |  |  |  | 
23 | C[S+]([O-])c1c(-c2cccc(Cl)c2)c[nH]c(=O)c1C#N (centres undefined) | 19 µM | 37 µM | > 64 µM |  |  |  | 
24 | C[S+]([O-])c1c(-c2ccc(Oc3ccc(Cl)cc3)cc2)c[nH]c(=O)c1C#N (centres undefined) | 9.4 µM | 9.4 µM | 25 µM |  |  |  | 
25 | CS(=O)(=O)c1c(-c2ccccc2Cl)c[nH]c(=O)c1C#N | 37 µM | > 50 µM | > 64 µM |  |  |  | 
26 | C[S+]([O-])c1c(-c2cccc(Oc3ccccc3)c2)c[nH]c(=O)c1C#N (centres undefined) | 37 µM |  | 32 µM | inactive |  |  | 
27 | C[S+]([O-])c1c(-c2ccc(-c3ccccc3)cc2)c[nH]c(=O)c1C#N (centres undefined) | 1.2 µM | 2.3 µM | > 64 µM |  |  | 27.8 | 50
28 | C[S+]([O-])c1c(-c2cccc(OCc3ccccc3Cl)c2)c[nH]c(=O)c1C#N (centres undefined) | 9.4 µM | 4.7 µM | 25 µM |  |  |  | 
29 | C[S+]([O-])c1c(-c2ccc(Br)cc2)c[nH]c(=O)c1C#N (centres undefined) | 12.5 µM | 19 µM | > 64 µM |  |  |  | 
30 | C[S+]([O-])c1c(-c2ccc(C(F)(F)F)cc2)c[nH]c(=O)c1C#N (centres undefined) | 37 µM | 19 µM | > 64 µM |  |  |  | 
31 | C[S+]([O-])c1c(-c2cccc(OCc3ccc(Cl)cc3)c2)c[nH]c(=O)c1C#N (centres undefined) | 9.4 µM | 9.4 µM | 31 µM |  |  |  | 
32 | COc1ccc(Oc2cccc(-c3c[nH]c(=O)c(C#N)c3[S+](C)[O-])c2)cc1 (centres undefined) | 25 µM | 6.25 µM | 30 µM |  |  |  | 
33 | C[S+]([O-])c1c(-c2cccc(OCc3ccccc3)c2)c[nH]c(=O)c1C#N (centres undefined) | 19 µM | 6.25 µM | 25 µM |  |  |  | 
34 | C[S+]([O-])c1c(-c2ccc(OCc3ccccc3)cc2)c[nH]c(=O)c1C#N (centres undefined) | 9.4 µM | 4.7 µM | 25 µM |  |  |  | 
35 | C[S+]([O-])c1cc(-c2cccc(Br)c2)[nH]c(=O)c1C#N (centres undefined) | 19 µM | 19 µM |  |  | 28 µM |  | 
